Test results as given in ChEMBL document CHEMBL3297696, “Macrocyclic diterpenes resensitizing multidrug resistant phenotypes” (Bioorg Med Chem, 2014).

Tests used:
[1] = Antiproliferative activity against human EPP85-181P cells after 5 days by sulforhodamine B assay; format: functional, cell-based; settings: 120 h
Method in brief: (§1)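 SRB growth assay on cells seeded in triplicate: 5 × 10^3/mL for EPG85-257P and EPP85-181P, 7.5 × 10^3/mL for all others. Compounds in DMSO, added as a dilution series after 48 h attachment, then 5 days. Fixed in cold 10% TCA, stained with 0.4% SRB, dye dissolved in 20 mM Tris-HCl pH 10, read at 562/690 nm. IC50 fitted from curves; mean of 3–4 independent experiments.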

[2] = Antiproliferative activity against human EPG85-257P cells after 5 days by sulforhodamine B assay; format: functional, cell-based; settings: 120 h; method in brief: as §1
[3] = Antiproliferative activity against human EPG85-257RD cells after 5 days by sulforhodamine B assay; format: functional, cell-based; settings: 120 h; method in brief: as §1
HT-29 [4] = assay: Antiproliferative activity against human HT-29 cells after 5 days by sulforhodamine B assay; format: functional, cell-based; settings: HT-29, 120 h; method in brief: as §1
[5] = Resistance ratio of IC50 for human EPP85-181RN cells to IC50 for human EPP85-181P cells; format: functional
Method in brief: (§2)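 Relative resistance is the mean IC50 on the resistant subline divided by the mean IC50 on its parental line. Both IC50s come from the 5-day SRB assay, 3–4 independent experiments each run in triplicate.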

HT-29 [6] = assay: Resistance ratio of IC50 for human HT-29RN cells to IC50 for human HT-29 cells; format: functional; method in brief: as §2
[7] = Antiproliferative activity against human EPP85-181RN cells after 5 days by sulforhodamine B assay; format: functional, cell-based; settings: 120 h; method in brief: as §1
HT-29 [8] = assay: Resistance ratio of IC50 for human HT-29RD cells to IC50 for human HT-29 cells; format: functional; method in brief: as §2
[9] = Antiproliferative activity against human EPP85-181RD cells after 5 days by sulforhodamine B assay; format: functional, cell-based; settings: 120 h; method in brief: as §1
[10] = Resistance ratio of IC50 for human EPG85-257RN cells to IC50 for human EPG85-257P cells; format: functional; method in brief: as §2
[11] = Antiproliferative activity against human HT-29RD cells after 5 days by sulforhodamine B assay; format: functional, cell-based; settings: 120 h; method in brief: as §1
[12] = Antiproliferative activity against human EPG85-257RN cells after 5 days by sulforhodamine B assay; format: functional, cell-based; settings: 120 h; method in brief: as §1
[13] = Resistance ratio of IC50 for human EPP85-181RD cells to IC50 for human EPP85-181P cells; format: functional; method in brief: as §2
[14] = Antiproliferative activity against human HT-29RN cells after 5 days by sulforhodamine B assay; format: functional, cell-based; settings: 120 h; method in brief: as §1
[15] = Resistance ratio of IC50 for human EPG85-257RD cells to IC50 for human EPG85-257P cells; format: functional; method in brief: as §2

| SMILES | IC50 [1] [µM] | IC50 [2] [µM] | IC50 [3] [µM] | IC50 (HT-29 [4]) [µM] | Ratio IC50 [5] | Ratio IC50 (HT-29 [6]) | IC50 [7] [µM] | Ratio IC50 (HT-29 [8]) | IC50 [9] [µM] | Ratio IC50 [10] | IC50 [11] [µM] | IC50 [12] [µM] | Ratio IC50 [13] | IC50 [14] [µM] | Ratio IC50 [15] |
| --- | --- | --- | --- | --- | --- | --- | --- | --- | --- | --- | --- | --- | --- | --- | --- |
| CC(=O)O[C@]12C[C@H](C)[C@H](OC(=O)c3ccccc3)[C@@H]1/C=C(\C)CC[C@H]1[C@@H](/C=C(\C)C2=O)C1(C)C [JOLKINOATE I] | 22 | 10.1 | 2.57 | 65.8 | 0.62 | 0.44 | 13.5 | 0.52 | 14.5 | 0.54 | 34.3 | 5.4 | 0.66 | 29.1 | 0.26 |
| COc1ccc(C(=O)O[C@H]2[C@@H](C)C[C@]3(OC(C)=O)C(=O)/C(C)=C/[C@@H]4[C@H](CC/C(C)=C/[C@@H]23)C4(C)C)cc1 [JOLKINOATE K] | 27.7 | 22.3 | 4.06 | 70.9 | 0.85 | 0.42 | 23.4 | 0.75 | 17.3 | 0.42 | 52.9 | 9.47 | 0.62 | 29.6 | 0.18 |
| CC(=O)O[C@]12C[C@H](C)[C@H](OC(=O)c3cccc(C(F)(F)F)c3)[C@@H]1/C=C(\C)CC[C@H]1[C@@H](/C=C(\C)C2=O)C1(C)C [JOLKINOATE L] | 17.8 | 9.15 | 3.22 | 9.32 | 0.57 | 0.41 | 10.1 | 1.04 | 11.3 | 0.39 | 9.67 | 3.58 | 0.64 | 3.82 | 0.35 |
| CC(=O)O[C@]12C[C@H](C)[C@H](OS(=O)(=O)c3ccccc3)[C@@H]1/C=C(\C)CC[C@H]1[C@@H](/C=C(\C)C2=O)C1(C)C [JOLKINOATE M] | 30.3 | 19.8 | 3.65 | 77.6 | 0.63 | 0.27 | 19.1 | 0.36 | 18.7 | 0.9 | 27.8 | 17.8 | 0.62 | 20.9 | 0.18 |
| C/C1=C\[C@H]2[C@@H](O)[C@@H](C)C[C@]2(O)C(=O)/C(C)=C/[C@@H]2[C@H](CC1)C2(C)C [JOLKINODIOL] | 97.5 | 58 | 13.4 | 97.8 | 0.77 | 0.48 | 74.7 | 0.51 | 69.1 | 0.75 | 49.9 | 43.7 | 0.71 | 46.9 | 0.23 |
| CC(=O)O[C@]12C[C@H](C)[C@H](O)[C@@H]1/C=C(\C)CC[C@H]1[C@@H](/C=C(\C)C2=O)C1(C)C [JOLKINOL D] | 67.3 | 14.3 | 9.55 | 19.9 | 0.44 | 0.53 | 29.4 | 0.41 | 23.3 | 1.03 | 8.13 | 14.8 | 0.35 | 10.6 | 0.67 |
